Screening data: PubChem, several laboratories
HIV Env fusion – inhibitors of HIV Env-mediated cell fusion; HeLa-JRFL Env/CEM21 cell fusion, luciferase; inhibition, % at 12.3 µM; 360,000 compounds, 1.1% hits;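 active means mean replicate inhibition score of at least 50 and every replicate individually at or above 50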;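 further: 0% = plate neutral controls and 100% = maraviroc near 300 nM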
PfHsp90 yeast 2 – reduces growth (ATP signal) of yeast expressing P. falciparum Hsp90; S. cerevisiae expressing PfHsp90, BacTiter-Glo ATP, 48 h; yeast lacking PDR1 and PDR3 efflux regulators; inhibition, % at 9.4 µM; 310,000 compounds, 0.32% hits;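 active means every replicate shows inhibition above about 80%, whatever the replicate mean, limit read from the data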;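 further: 0% = DMSO neutral controls and 100% = 20 µM radicicol positive controls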
PAX8 reporter – inhibitors of PAX8 transcriptional activity in RMG-I cells; AID 652154; 360,000 compounds, 1.2% hits; inhibition, % at 12.6 µM; RMG-I TPO-luciferase reporter, SteadyGlo, 24 h;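 active means mean replicate inhibition at least 60% with every replicate also reaching 60%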;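 further: luciferase light reporting Pax8 driven TPO promoter activity; plate controls were median of neutral control wells for no effect and mitoxantrone controls for full effect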
Arr AP2 block – inhibitors of human beta-arrestin and AP2 interaction. FITC-arrestin peptide / GST-AP2 beads, flow cytometry; AP2 beta2 appendage carries R879A mutation. inhibition, % at 10 µM. 340,000 compounds, 0.31% hits;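 active means inhibition above a set limit, near 3 SD of compounds lacking own fluorescence, cut at about 54% in these data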;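 further: plate controls were DMSO wells for no effect and 5 µM unlabelled arrestin peptide for full effect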
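Test system: GST-tagged AP2 beta2-adaptin appendage (R879A) on 4 µm glutathione beads; also added: fluorescein-tagged arrestin peptide at 50 nM final; timing: 12 min plus 1 h, RT; signal: flow cytometry, FL1 (488/535 nm); read-out: percent drop in bead-associated FITC signal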
Rtt109 Vps75 – inhibitors of Candida albicans Rtt109/Vps75 histone acetyltransferase; purified Rtt109/Vps75, ThioGlo CoA-SH fluorescence, 4 h; 330,000 compounds, 0.16% hits; inhibition, % at 34.9 µM; AID 540336;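 active means inhibition of at least 50% in every replicate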
Target sequence (Q5AAJ8 whole entry, looked up): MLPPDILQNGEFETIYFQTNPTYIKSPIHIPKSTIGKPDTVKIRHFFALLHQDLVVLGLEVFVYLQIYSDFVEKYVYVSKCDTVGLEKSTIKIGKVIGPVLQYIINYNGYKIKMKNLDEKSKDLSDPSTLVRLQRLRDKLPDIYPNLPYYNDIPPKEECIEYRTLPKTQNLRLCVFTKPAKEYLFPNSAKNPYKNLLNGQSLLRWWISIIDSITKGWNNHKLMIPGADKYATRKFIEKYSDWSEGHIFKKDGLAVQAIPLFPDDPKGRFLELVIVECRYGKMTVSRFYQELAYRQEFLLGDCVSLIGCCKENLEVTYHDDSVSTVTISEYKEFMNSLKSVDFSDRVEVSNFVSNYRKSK
Glyco luc inh – blocks N-linked glycosylation in D54 reporter cells; reporter increase, % at 12.5 µM; D54 ERlucT glycosylation luciferase reporter, 24 h; percent of 100 nM tunicamycin response; 360,000 compounds, 0.23% hits;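 active means mean luciferase reporter signal, scaled so untreated is 0 and the glycosylation-blocking control 100, at or above a set limit in every replicate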;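 further: luciferase carries N-glycosylation sites so blocking glycosylation raises the light; 0% = median of neutral control wells and 100% = median of 100 nM tunicamycin wells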
* = called active by the depositor; ? = inconclusive; / = not tested or not shown; ! = not confirmed by another sample; [ ] = remark or other dose. Hits are enriched below; roughly 2.3% of the tested compounds scored in any of these assays.

SMILES	HIV Env fusion	PfHsp90 yeast 2	PAX8 reporter	Arr AP2 block	Rtt109 Vps75	Glyco luc inh
O=C(Nc1ccccc1)N1CCCC(c2nc(-c3ccc(F)cc3)no2)C1 (stereo not drawn)	/	6	/	2	1	-1
COCCNC(=O)CCn1nc(-c2ccc(C)cc2)c2ccccc2c1=O	7	21	13	3	-16	-2
C[C@@H]1CN([C@H](C)CO)C(=O)c2cc(C3=CCCC3)cnc2O[C@@H]1CN(C)C(=O)C1CC1	-3[16.7 µM]	/	/	/	/	/
COc1ccc(NC(=O)Nc2ccc3c(c2)CC(=O)N([C@@H](C)CO)C[C@H](C)[C@H](CN(C)Cc2ccc(-c4ccccc4)cc2)O3)cc1	19[16.7 µM]	/	22	/	/	/
Cc1[nH]c2ccccc2c1C(=O)C(C)OC(=O)c1ccc([N+](=O)[O-])o1 (stereo not drawn)	15	/	62*	-1	-4	10
N#C[C@@H]1[C@H](c2ccc(C#Cc3ccc(F)cc3)cc2)[C@@H](CO)N1C(=O)Nc1ccc(F)cc1	23[16.7 µM]	/	103*	/	/	/
COc1ccc(-c2nnc3n(CCc4ccccc4)c(=O)c4ccccc4n23)c(OC)c1	13	107*	13	-1	-2	-3
N#Cc1c(Nc2ccccc2Cl)s[nH]c1=O	-11	-20	34	-42	109*	3
CCOC(=O)C1=C(COC(=O)/C=C/c2ccc(OC)cc2OC)NC(=O)NC1C (stereo not drawn)	/	/	6	13	2	-1
C[C@H]1CN([C@@H](C)CO)C(=O)Cc2cc(NS(=O)(=O)c3ccc(Cl)cc3)ccc2O[C@H]1CN(C)Cc1ccc(C(F)(F)F)cc1	15[16.7 µM]	/	-17	/	/	/
CC1CCN(S(=O)(=O)c2ccc(Oc3ccc([N+](=O)[O-])cc3)cc2)CC1	72*	-16	/	21	-4	-7
O=c1oc2ccccc2cc1-c1cn2ccccc2n1	36	48	71*	22	1	-19
Cc1ccc2nc(-c3ccc(NS(C)(=O)=O)cc3)cc(-c3ccccc3)c2c1	/	137*	/	19	-1	-6
CO[C@@H]1CN(C)C(=O)c2ccc(NC(=O)c3nc4ccccc4s3)cc2OC[C@@H](C)NC[C@@H]1C	-1[16.7 µM]	/	/	/	/	/
CC(=O)OCC1OC(n2ccc3ccccc32)C(OC(C)=O)C(OC(C)=O)C1OC(C)=O (stereo not drawn)	-55	-3	/	3	-4	1
Cn1nnnc1Sc1ccc([N+](=O)[O-])cc1Cl	-18	/	11	8	-10	-2
C[C@@H]1CN([C@@H](C)CO)C(=O)c2cc(-c3cncnc3)cnc2O[C@H]1CN(C)C(=O)Cc1ccccc1	4[16.7 µM]	/	-12	/	/	/
O=C(Nc1ccccc1)c1nnsc1S(=O)c1ccc(Cl)cc1 (stereo not drawn)	/	106*	/	-2	4	-14
C[C@H](CO)N1C[C@H](C)[C@H](CN(C)C(=O)NC2CCCC2)Oc2ncc(-c3ccncc3)cc2C1=O	16[16.7 µM]	/	/	/	/	/
Cc1cc(C(=O)Nc2cccc3c2O[C@H](CN(C)S(=O)(=O)c2ccc(Cl)cc2)[C@H](C)CN([C@@H](C)CO)C3=O)n(C)n1	-17[16.7 µM]	/	-18	/	/	/
CCC(C)NC(=O)C1CCCN(S(=O)(=O)c2ccc3c(c2)CC(C)N3C(=O)C2CC2)C1 (stereo not drawn)	-8	9	-15	10	8	2
COC(=O)C[C@H]1CC[C@H]2[C@@H](COc3ccc(NC(=O)Cc4cccs4)cc3C(=O)N2C)O1	17[16.7 µM]	/	6	/	/	/
C[C@@H]1CCCCO[C@@H](CN(C)Cc2ccc(C(F)(F)F)cc2)[C@H](C)CN([C@@H](C)CO)C(=O)c2cc(NC(=O)c3ccccc3)ccc2O1	56*[16.7 µM]	/	32	/	/	/
COc1ccc(-c2csc3ncnc(Sc4nnnn4C)c23)cc1	42	9	101*	-5	-1	-13
COC(=O)c1cccc(Oc2nc3c(c(=O)n(C)c(=O)n3C)n2C(C)C)c1	23	0	19	17	-3	-3
SMILES	HIV Env fusion	PfHsp90 yeast 2	PAX8 reporter	Arr AP2 block	Rtt109 Vps75	Glyco luc inh
CCN(CC)c1nc(Nc2ccccc2)nc(Oc2ccc(=O)n(C)n2)n1	51	-28	/	7	-6	0
CCCCCCCN(c1ccccc1)[C@@H]1C[C@H]2CCCC(=O)N3CC[C@@H](C1)[C@@H]23	74*	3	56	-2	5	-8
COc1ccccc1-c1ccc2c(c1)O[C@H](CN(C)Cc1ccc3c(c1)OCO3)[C@H](C)CN([C@H](C)CO)S2(=O)=O	38[16.7 µM]	/	67*	/	/	/
CCOC1=C2[C@H](c3ccc(CC)cc3)N(S(=O)(=O)c3ccc(C)cc3)C[C@H]2C(C#N)(C#N)C(C#N)(C#N)C1	-91	/	-7	/	/	33*
CCS(=O)(=O)N[C@H]1CC[C@@H](CC(=O)NCc2ccc(Cl)cc2)O[C@@H]1CO	70*[16.7 µM]	/	15	/	/	/
Cc1ccc(C)c(OCC(O)CN2CCN(CCN3C(=O)c4cccc5cccc(c45)C3=O)CC2)c1 (stereo not drawn)	-112	18	13	30	5	57*
COc1cccc(-c2csc(N3CCN(C(=O)Nc4ccc(Cl)cc4)CC3)n2)c1	23	6	-24	-7	-6	-4
Cc1ccc(C(=O)NCCCNC(=O)COc2ccc(C)c(C)c2)cn1	7	6	7	-1	55*	2
C[C@@H]1CN([C@H](C)CO)C(=O)Cc2cc(NC(=O)Nc3ccc(F)cc3)ccc2O[C@H]1CN(C)Cc1ccc(Cl)c(Cl)c1	11[16.7 µM]	/	109*	/	/	/
C[C@H](CO)N1C[C@H](C)[C@H](CN(C)S(=O)(=O)c2ccc(Cl)cc2)OCc2ccccc2-c2c(n(C)c3ccccc23)C1=O	82*	/	88*!	/	/	-4
COc1ccccc1-c1ccc2c(c1)O[C@@H](CN(C)C(=O)c1ccccc1)[C@@H](C)CN([C@H](C)CO)S2(=O)=O	-22[16.7 µM]	/	4	/	/	/
C[C@@H]1CN([C@H](C)CO)C(=O)c2cccc(NS(=O)(=O)c3cccs3)c2O[C@@H]1CN(C)Cc1ccc(C(F)(F)F)cc1	84*[16.7 µM]	/	-10	/	/	/
C[C@@H]1CN([C@@H](C)CO)C(=O)Cc2cc(NC(=O)Nc3ccc(F)cc3)ccc2O[C@@H]1CN(C)CC1CCCCC1	2[16.7 µM]	/	1	/	/	/
Cc1ccc(CNC(=O)CSc2nc3ccsc3c(=O)n2Cc2ccccn2)cc1	?	9	-27	4	-13	3
COc1ccc(NC(=O)N2CC(=O)N3[C@H](C2)[C@H](c2ccc(/C=C/c4ccccc4)cc2)[C@@H]3CO)cc1	/	/	105*	/	/	/
CO[C@@H]1CN(C)C(=O)c2ccc(NC(=O)CC(F)(F)F)cc2OC[C@@H](C)N(C(C)=O)C[C@@H]1C	/	/	-6	/	/	/
CCS(=O)(=O)CCSc1nc2ccccc2s1	/	-5	/	1	5	1
CN1CCN(c2nc(-c3ccccc3O)nc3ccccc23)CC1	-7	1	1	37	10	21
CCC(=O)Nc1ccc2c(c1)C(=O)N(C)C[C@H](OC)[C@@H](C)CN(Cc1cccc(F)c1)[C@H](C)CO2	/	/	0	/	/	/
